ABCB1 inh – inhibitors of human ABCB1 transporter, ABCG2 counter-screen; P08183; CCRF-Adr cells, JC-1 efflux, flow cytometry; inhibition, % at 6.6 µM; actives 0.067% (n = 190,000); AID 1326; in the data active = inhibition above about 40%;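 also: higher value means more JC-1 retained so stronger ABCB1 efflux block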
MEKK2mut PB1 HTS – signal of MEK5 binding to mutant human MEKK2 PB1 domain; bead flow cytometry, Alexa488-MEK5 binding to MEKK2 mutant; percent response, % at 10 µM; actives 0.35% (n = 290,000); AID 1530; in the data active = percent response above about 24%, passing the limit was not always enough
MEKK3 PB1 HTS – modulators (inhibitors or enhancers) of MEK5 binding to human MEKK3 PB1 domain; bead-based flow cytometry, Alexa488-MEK5 binding to MEKK3; actives lie on both sides; 0 = blocked by unlabeled MEK5, 100 = vehicle; binding response (% of control), % at 10 µM; Q99759; actives 1.4% (n = 290,000);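 active = binding response more than 3 SD above or below the average of its plate-row segment, actives on both sides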;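 also: Alexa488 bead fluorescence after subtracting the streptavidin-only scavenger bead signal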
MEKK2wt PB1 HTS – raises or lowers MEK5 binding to wildtype human MEKK2 PB1 domain; Q9Y2U5; bead flow cytometry, Alexa488-MEK5 binding to MEKK2 WT; actives lie on both sides; binding response (% of control), % at 10 µM; actives 1.1% (n = 290,000); AID 1531; in the data active = binding response below about 67% or above about 130%
ABCG2 block – inhibitors of human ABCG2 transporter, ABCB1 counter-screen; AID 1325; inhibition, % at 6.6 µM; actives 0.1% (n = 190,000); Q9UNQ0; IgMXP3 cells, JC-1 efflux, flow cytometry;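 active = inhibition above 80%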
Target sequence (Q9UNQ0 whole entry, looked up): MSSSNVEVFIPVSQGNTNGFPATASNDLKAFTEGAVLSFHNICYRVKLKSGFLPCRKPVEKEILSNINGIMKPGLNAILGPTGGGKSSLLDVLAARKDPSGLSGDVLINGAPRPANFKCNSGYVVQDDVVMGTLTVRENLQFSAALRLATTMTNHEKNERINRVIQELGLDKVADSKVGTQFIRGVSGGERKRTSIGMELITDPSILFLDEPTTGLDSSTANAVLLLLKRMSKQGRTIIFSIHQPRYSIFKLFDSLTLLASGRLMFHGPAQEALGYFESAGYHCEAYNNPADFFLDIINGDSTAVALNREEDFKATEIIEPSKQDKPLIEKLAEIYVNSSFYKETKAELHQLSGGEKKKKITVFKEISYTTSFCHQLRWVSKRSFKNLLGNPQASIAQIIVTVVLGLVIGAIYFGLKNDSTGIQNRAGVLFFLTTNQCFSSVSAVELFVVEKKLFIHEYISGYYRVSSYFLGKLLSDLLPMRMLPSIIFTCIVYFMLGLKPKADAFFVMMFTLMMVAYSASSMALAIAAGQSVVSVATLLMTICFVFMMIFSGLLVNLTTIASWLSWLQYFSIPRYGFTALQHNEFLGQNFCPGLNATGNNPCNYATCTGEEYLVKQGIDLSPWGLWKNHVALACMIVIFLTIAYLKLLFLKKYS
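Read-out basis: Efflux inhibition in percent versus controls | Test system: ABCG2 IgMXP3 and barcoded ABCB1 CCRF-Adr cell mix | Quantity: 3 million cells/mL in well | Schedule: 10 min at 25 °C | Control set: Nicardipine as high control, DMSO as low control | Reagent: JC-1 as fluorescent efflux pump substrate | Signal: Flow cytometry of retained JC-1 fluorescence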
WT yeast gro inh – growth inhibition of WT yeast, mitochondrial fusion screen; actives 2.1% (n = 190,000); mitochondrial fusion phenotypic screen, WT strain; inhibition, % at 10 µM; in the data active = inhibition above about 58%; tested in S. cerevisiae
MEKK2wt confirm – raises or lowers MEK5 binding to wildtype human MEKK2, retest; actives 2.4% (n = 5,900); bead flow cytometry, Alexa488-MEK5 binding to MEKK2 WT; actives lie on both sides; binding response (% of control), % at 10 µM; shares compounds with MEKK3 PB1 HTS; in the data active = binding response below about 16% or above about 210%; inactive = in between
MEKK2mut confirm – signal of MEK5 binding to mutant human MEKK2, retest. shares compounds with MEKK3 PB1 HTS. bead flow cytometry, Alexa488-MEK5 binding to MEKK2 mutant. percent response, % at 10 µM. actives 2% (n = 5,900). AID 1893; in the data active = percent response mostly above about 71%, no sharp cut-off; inactive = mostly below about 38%;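 also: higher means compound restores mutant binding toward wildtype level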
MEKK3 confirm – confirmation of inhibitors of MEK5 binding to human MEKK3. bead flow cytometry, Alexa488-MEK5 binding to MEKK3; stronger effect = lower value. binding response (% of control), % at 10 µM. actives 1.8% (n = 5,900). shares compounds with MEKK3 PB1 HTS. AID 1894;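 active = binding response below 72% of control, or above a set upper limit, though filed actives all read lower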
Numbers stand for hits; . = inactive; / = no result given; [ ] = dose if it differs, or a comment. A selection: hits, their analogues and other compounds. The true share with any hit is near 3.5%.

SMILES	ABCB1 inh	MEKK2mut PB1 HTS	MEKK3 PB1 HTS	MEKK2wt PB1 HTS	ABCG2 block	WT yeast gro inh	MEKK2wt confirm	MEKK2mut confirm	MEKK3 confirm
CCOC(=O)CC1COCCN1C(=O)c1ccc2oc(Cc3ccccc3)nc2c1 (stereo not drawn)	/	.	.	.	/	/	/	/	/
O=C(Nc1ccc(F)c(Cl)c1)Nc1csc2ccccc12	/	.	.	191.0	/	/	.	.	.
CCOc1ccc2nc(N(CCCN(C)C)C(=O)c3ccc4c(c3)CCCC4)sc2c1	/	26.0	.	158.0	/	/	.	.	.
Cc1nc(-c2nc(-c3c(C(=O)NNC(=O)c4ccc(Cl)cc4)noc3C)cs2)cs1	/	.	.	.	/	/	/	/	/
S=C(Nc1ccccc1)Nc1cc(Cl)ccc1Oc1ccccc1	.	.	123	.	.	.	.	.	.
Cc1oc(-c2ccccc2)cc1C(=O)Nc1ccccc1	.	.	.	.	.	.	/	/	/
COc1ccccc1CCNC(=O)CSc1nnc2ccc(-c3ccncc3)nn12	.	.	133	.	.	.	.	.	.
c1ccc(-c2n[nH]c3c2CCC3)cc1	.	.	.	.	.	.	/	/	/
O=C(Nc1cccc(-c2cccc(F)c2)c1)C1CCN(CC2CCOC2)CC1 (stereo not drawn)	/	.	.	.	/	/	/	/	/
Cc1[nH]nc2c1/C(=N\O)CCC2	.	.	.	.	.	.	/	/	/
Cc1cc(NC(=O)c2nn(C)c(C)c2Br)no1	/	.	.	.	/	/	/	/	/
O=C(CSc1ncn[nH]1)c1ccc2c(c1)OCCO2	.	.	77.0[inhibitor]	.	.	.	.	.	.
COC(=O)C(C)N(C#N)c1nc(C)cc(C)n1 (stereo not drawn)	.	.	131	.	.	.	.	.	.
COc1cc2c(cc1NC(=O)c1cc(-c3ccccn3)nc3ccccc13)oc1ccccc12	.	.	.	.	.	.	/	/	/
CCC1=NC(c2ccc(OC)cc2)N(O)C1(C)C (stereo not drawn)	.	.	80.0[inhibitor]	.	.	.	.	.	.
Oc1ccccc1CN1CCCN(Cc2ccccc2O)C1	.	.	124.0	.	.	.	.	.	.
Cc1nnc(C)n1N	.	.	.	-3.0[inhibitor]	.	.	.	.	.
COc1cc(-c2nnn(CC(=O)NC3CCS(=O)(=O)C3)n2)ccc1OCc1ccccc1 (stereo not drawn)	.	.	0.0[inhibitor]	0.0[inhibitor]	.	.	.	.	.
O=C(CSc1ncnc2scc(-c3ccccc3)c12)Nc1ccc(C(=O)O)cc1	/	.	.	.	/	/	/	/	/
COc1cc(OC)cc(C(=O)NCCCN2CCN(CCCNC(=O)c3cc(OC)cc(OC)c3)CC2)c1	.	.	.	.	.	.	/	/	/
CN(c1ccc(F)cc1)S(=O)(=O)c1ccc(Cl)c(C(=O)Nc2ccc3c(c2)CCC3)c1	.	.	134.0	.	.	.	.	.	.
COc1cc(NC(=O)CN(C)Cc2ccc(OC(F)F)cc2)c(C)cc1[N+](=O)[O-]	.	.	.	.	.	.	/	/	/
CCN(CC)CCNC(=O)c1cc2cc(Br)ccc2s1	.	.	.	.	.	.	/	/	/
CCn1c(CNC(=O)c2cccs2)nnc1SCC(=O)Nc1ccc(Cl)cc1	.	.	128	.	.	.	.	.	.
CN(C)CCCN(C(=O)c1ccc2c(c1)CCCC2)c1nc2ccc(Cl)cc2s1	.	78.0	.	196.0	.	79.9	221.0	.	.
CCN(CC)c1ccc(C(=O)NNC(=O)CCl)cc1	.	.	42[inhibitor]	46[inhibitor]	.	.	.	.	.
COc1ccc(CCN(Cc2cc3ccc(C)cc3[nH]c2=O)C(C)=O)cc1OC	/	.	135.0	.	/	/	.	.	.
